In ChEMBL document CHEMBL1287679, “Tuning hydrophobicity of highly cationic tetradecameric Gramicidin S analogues using adamantane amino acids” (Bioorg Med Chem, 2010):
In brackets after ≈: the same amount, converted by molar mass. Where a SMILES comes first, the peptide text is derived from it. [ ]: non-standard residue; d: D form. Gly(1-adamantyl) = N[C@H](C(=O)O)C12CC3CC(CC(C3)C1)C2; Orn = NCCC[C@H](N)C(=O)O

What was measured:
Bacillus cereus = assay: Antimicrobial activity against Bacillus cereus ATCC 11778 by broth dilution method; format: functional
Summary of the method: (§1)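 Stored at −70 °C, grown at 35 °C on Columbia sheep-blood agar, then suspended in physiological saline to OD 0.1 AU at 595 nm and diluted 100× in saline. 2 µL inoculum was added to 50 µL cation-adjusted Mueller Hinton II broth. Peptides in methanol (4 g/L stock) were diluted in water, then two-fold in broth (64–1 mg/L). Incubation was 35 °C for 24–48 h. MIC is the lowest concentration inhibiting growth.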

[1] = Therapeutic index, concentration required to achieve 100% hemolysis in erythrocyte to MIC for Escherichia coli ATCC 25922; settings: erythrocytes
Summary of the method: (§2)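 Therapeutic index was taken as the concentration for 100% haemolysis divided by MIC for the given strain.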

Escherichia coli = assay: Antimicrobial activity against Escherichia coli ATCC 25922 by broth dilution method; format: functional; summary of the method: as §1
Staphylococcus aureus [2] = assay: Antimicrobial activity against methicillin-resistant Staphylococcus aureus ATCC 49775 by broth dilution method; format: functional
Summary of the method: (§3)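 Frozen (−70 °C) stocks grown at 35 °C on Columbia sheep-blood agar, suspended in physiological saline to OD595 0.1, diluted 100×; 2 µL inoculum into 50 µL cation-adjusted Mueller Hinton II broth in 96-well plates. Peptides dissolved in methanol (4 g/L), diluted in water, two-fold serial dilutions in broth (64–1 mg/L). Incubation at 35 °C, 24–48 h; MIC = lowest concentration inhibiting growth.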

Staphylococcus aureus [3] = assay: Antimicrobial activity against methicillin-resistant Staphylococcus aureus ATCC 43300 by broth dilution method; format: functional; summary of the method: as §3
Staphylococcus aureus [4] = assay: Antimicrobial activity against methicillin-resistant Staphylococcus aureus isolate 1110301981 by broth dilution method; format: functional; summary of the method: as §3
Staphylococcus aureus [5] = assay: Antimicrobial activity against community acquired methicillin-resistant Staphylococcus aureus isolate 1110301146 by broth dilution method; format: functional; summary of the method: as §3
Enterococcus faecalis = assay: Antimicrobial activity against Enterococcus faecalis ATCC 29212 by broth dilution method; format: functional; summary of the method: as §1
[6] = Toxicity in Erythrocyte assessed as concentration required to achieve 100% hemolysis after 4 hrs; format: cell-based
Summary of the method: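 Heparinized fresh blood was centrifuged (1000g, 10 min, 10 °C). Erythrocytes were washed three times in 0.85% saline and diluted to a 1/25 packed volume. Peptides were prepared as a 1.5 mM stock in 30% DMSO/0.5 mM saline and serially two-fold diluted in triplicate rows. 1% Triton-X served as the full-lysis control. Incubation was 37 °C for 4 h, then centrifugation; supernatant was read. Value is the concentration giving 100% lysis.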

[7] = Therapeutic index, concentration required to achieve 100% hemolysis in erythrocyte to MIC for Staphylococcus aureus ATCC 29213; settings: erythrocytes; read-out: Ratio; summary of the method: as §2
Pseudomonas aeruginosa = assay: Antimicrobial activity against Pseudomonas aeruginosa ATCC 27853 by broth dilution method; format: functional; summary of the method: as §1
Staphylococcus aureus [8] = assay: Antimicrobial activity against Staphylococcus aureus ATCC 29213 by broth dilution method; format: functional; summary of the method: as §3
Staphylococcus aureus [9] = assay: Antimicrobial activity against methicillin-resistant Staphylococcus aureus N133 by broth dilution method; format: functional; summary of the method: as §3
[10] = tested on: Staphylococcus epidermidis; assay: Antimicrobial activity against Staphylococcus epidermidis ATCC 12228 by broth dilution method; format: functional; summary of the method: as §1
Staphylococcus aureus [11] = assay: Antimicrobial activity against methicillin-resistant Staphylococcus aureus N229 by broth dilution method; format: functional; summary of the method: as §3

Row | Compound | MIC (Bacillus cereus) [µg/mL] | selectivity ratio [1] | MIC (Escherichia coli) [µg/mL] | MIC (Staphylococcus aureus [2]) [µg/mL] | MIC (Staphylococcus aureus [3]) [µg/mL] | MIC (Staphylococcus aureus [4]) [µg/mL] | MIC (Staphylococcus aureus [5]) [µg/mL] | MIC (Enterococcus faecalis) [µg/mL] | Activity [6] [µM] | selectivity ratio [7] | MIC (Pseudomonas aeruginosa) [µg/mL] | MIC (Staphylococcus aureus [8]) [µg/mL] | MIC (Staphylococcus aureus [9]) [µg/mL] | MIC [10] [µg/mL] | MIC (Staphylococcus aureus [11]) [µg/mL]
1 | NCCC[C@@H]1NC(=O)[C@H](CC23CC4CC(CC(C4)C2)C3)NC(=O)[C@H](CCCN)NC(=O)[C@H](C23CC4CC(CC(C4)C2)C3)NC(=O)[C@H](CCCN)NC(=O)[C@@H]2CCCN2C(=O)[C@@H](Cc2ccccc2)NC(=O)[C@H](CCCN)NC(=O)[C@H](CC23CC4CC(CC(C4)C2)C3)NC(=O)[C@H](CCCN)NC(=O)[C@H](C23CC4CC(CC(C4)C2)C3)NC(=O)[C@H](CCCN)NC(=O)[C@@H]2CCCN2C(=O)[C@@H](Cc2ccccc2)NC1=O | 2 (≈ 1.02 µM) | 0.12 | 64 (≈ 32.5 µM) | 32 (≈ 16.3 µM) | 32 (≈ 16.3 µM) | 32 (≈ 16.3 µM) | 32 (≈ 16.3 µM) | 32 (≈ 16.3 µM) | 7.8 | 0.1 | 64 (≈ 32.5 µM) | 64 (≈ 32.5 µM) | 32 (≈ 16.3 µM) | 32 (≈ 16.3 µM) | 32 (≈ 16.3 µM)
2 | CC(C)C[C@@H]1NC(=O)[C@H](CCCCN)NC(=O)[C@H](C(C)C)NC(=O)[C@@H]2CCCN2C(=O)[C@@H](Cc2ccc(O)cc2)NC(=O)[C@H](CC(C)C)NC(=O)[C@H](CCCCN)NC(=O)[C@H](C(C)C)NC(=O)[C@H](CCCCN)NC(=O)[C@H](CC(C)C)NC(=O)[C@@H]2CCCN2C(=O)[C@@H](Cc2ccc(O)cc2)NC(=O)[C@H](C(C)C)NC(=O)[C@H](CCCCN)NC1=O (cyclo(KLKV[dY]PLKVKL[dY]PV)) |  |  |  |  |  |  |  |  | 3.9 |  |  |  |  |  | 
3 | CC(C)C[C@@H]1NC(=O)[C@H](CCCN)NC(=O)[C@H](C(C)C)NC(=O)[C@@H]2CCCN2C(=O)[C@@H](Cc2ccccc2)NC(=O)[C@H](CC(C)C)NC(=O)[C@H](CCCN)NC(=O)[C@H](C(C)C)NC(=O)[C@H](CCCN)NC(=O)[C@H](CC(C)C)NC(=O)[C@@H]2CCCN2C(=O)[C@@H](Cc2ccccc2)NC(=O)[C@H](C(C)C)NC(=O)[C@H](CCCN)NC1=O (cyclo(L[Orn]V[Orn]L[dF]PV[Orn]L[Orn]V[dF]P)) | 4 (≈ 2.53 µM) | 0.1 | 64 (≈ 40.5 µM) |  |  |  |  | 8 (≈ 5.06 µM) | 3.9 | 0.2 | 32 (≈ 20.2 µM) | 16 (≈ 10.1 µM) |  | 8 (≈ 5.06 µM) | 
4 | CC(C)C[C@@H]1NC(=O)[C@H](CCCCN)NC(=O)[C@H](C(C)C)NC(=O)[C@@H]2CCCN2C(=O)[C@@H](Cc2ccc(O)cc2)NC(=O)[C@H](CC(C)C)NC(=O)[C@H](CCCCN)NC(=O)[C@H](C(C)C)NC(=O)[C@H](CCCCN)NC(=O)[C@H](CC(C)C)NC(=O)[C@@H]2CCCN2C(=O)[C@@H](Cc2ccc(O)cc2)NC(=O)[C@H](C(C)C)NC(=O)[C@H](CCCCN)NC1=O (cyclo(VKLKV[dY]PLKVKL[dY]P)) | 32 (≈ 19.2 µM) |  | > 64 |  |  |  |  | 32 (≈ 19.2 µM) |  |  | > 64 | > 64 |  | 64 (≈ 38.3 µM) | 
5 | NCCC[C@@H]1NC(=O)[C@H](C23CC4CC(CC(C4)C2)C3)NC(=O)[C@H](CCCN)NC(=O)[C@@H]2CCCN2C(=O)[C@@H](Cc2ccccc2)NC(=O)[C@H](CCCN)NC(=O)[C@H](C23CC4CC(CC(C4)C2)C3)NC(=O)[C@H](CCCN)NC(=O)[C@@H]2CCCN2C(=O)[C@@H](Cc2ccccc2)NC1=O (cyclo([Orn][dF]P[Orn][Gly(1-adamantyl)][Orn][dF]P[Orn][Gly(1-adamantyl)])) | 8 (≈ 6.03 µM) | 62.5 | 16 (≈ 12.1 µM) |  |  | 8 (≈ 6.03 µM) | 8 (≈ 6.03 µM) | 8 (≈ 6.03 µM) | 500 | 62.5 | 8 (≈ 6.03 µM) | 8 (≈ 6.03 µM) | 8 (≈ 6.03 µM) | 4 (≈ 3.01 µM) | 8 (≈ 6.03 µM)
